rRNA inh HTS: selective bacterial rRNA inhibition in E. coli; E. coli WT GFP vs humanized-ribosome RFP mutants, fluorescence, 24 h; stronger effect = lower value; DMSO median 0, no signal -100; GFP signal change (wild-type ribosome), % (no concentration beside the values); 350,000 compounds, 1.6% hits; AID 720706;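 active = significant combined selectivity score with lowered wild-type GFP, culture density cut under 30%, mutant RFP and density less affected; inactive = any of these conditions unmet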
FN deposit inh: fibronectin deposition inhibition. AID 743247. AH1F fibroblasts, Alexa488-fibronectin deposition fluorescence, overnight. 350,000 compounds, 0.086% hits. inhibition, % at 12.6 µM;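 active = mean inhibition across replicates of 30% or more, regardless of how many single replicates reach that level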;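 also: positive control wells lacked labelled fibronectin entirely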
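Assay system: AH1F fibroblast monolayer, labelled fibronectin deposition. Amount: 10000 cells per well. Also added: labelled fibronectin 24 nM. Compound: single-point pinned compound. Incubation: cell attachment 1 h, compound and FN exposure overnight. Detection: fluorescence after three HBSS washes, excitation 485 nm, emission 525 nm. Read-out: inhibition of fibronectin deposition signal.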
C2C12 statin: suppressors of simvastatin-induced myotoxicity in C2C12 myotubes; ATP luminescence, 48 h; scaled: DMSO 0, geranylgeraniol control 100; 330,000 compounds, 0.78% hits; rescue of ATP level, % at 7.49 µM; AID 602340;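 active = mean ATP rescue above about 67%, or every replicate alone reaching that limit, limit read from the data, passing the limit was not always enough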;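 also: myotubes were challenged with 10 µM simvastatin during compound exposure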
SIRT5 block: sirtuin-5 (human) deacylase inhibition | inhibition, % at 15 µM | Q9NXA8 | Purified SirT5, succinyl-peptide AMC, trypsin-coupled fluorescence | 330,000 compounds, 1.1% hits | AID 652115; in the data active = inhibition above about 15%
E-selectin induc: induces E-selectin expression in human endothelial cells; P16581; HUVEC E-selectin immunofluorescence imaging; normalized: neutral wells 0, TNF-alpha wells 100; activation, % at 7.58 µM; 260,000 compounds, 0.37% hits;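 active = mean E-selectin-positive cell signal at least 10% of the positive control, reached in at least 60% of replicates, without over 20% cell loss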
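material = human umbilical vein endothelial cells (HUVEC), E-selectin induction | quantity = 3,000 cells/well | medium = EGM-2 growth medium on 0.1% gelatin-coated wells | technique = immunofluorescence imaging | read-out basis = % PE-positive cells | control set = TNF-alpha positive control, DMSO neutral control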
FGF22 binding: FGF22 (human) thermal shift binding; AID 651658; recombinant FGF22 thermal shift, SYPRO orange fluorescence; percent of sucrose octasulfate shift, DMSO zero; 340,000 compounds, 1.5% hits; Q9HCT0; activity (Tm shift, normalised), % at 9.99 µM;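 active = mean Tm shift, scaled 0 neutral to 100 positive control, at about 1.3% or above, every replicate too, limit read from the data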
Target sequence (Q9HCT0 whole entry, looked up): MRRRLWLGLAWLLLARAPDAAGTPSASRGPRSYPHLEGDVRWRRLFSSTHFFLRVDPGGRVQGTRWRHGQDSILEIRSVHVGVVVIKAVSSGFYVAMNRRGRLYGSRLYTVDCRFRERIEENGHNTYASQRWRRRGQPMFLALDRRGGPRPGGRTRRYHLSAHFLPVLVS
An asterisk follows results filed as active; · = no result given; ! = not active in a repeat. Most compounds without a hit are left out; they make up all but 4% or so of the library.

SMILES	rRNA inh HTS	FN deposit inh	C2C12 statin	SIRT5 block	E-selectin induc	FGF22 binding
CCCNC(=O)N(C)C[C@H]1Oc2ncc(-c3ccc(F)cc3)cc2C(=O)N([C@H](C)CO)C[C@@H]1C	2	·	-8	-4	2	0
COc1ccc(CN(C)C[C@H]2Oc3ccc(NC(=O)NC4CCCCC4)cc3CC(=O)N([C@H](C)CO)C[C@@H]2C)cc1	1	·	·	·	0	·
C[C@H]1CN([C@@H](C)CO)S(=O)(=O)c2ccc(-c3cccc(C(=O)N(C)C)c3)cc2O[C@@H]1CN(C)Cc1ccc2c(c1)OCO2	-5	·	-38	15*	·	0
CN(CC(=O)Nc1cccc(F)c1)C(=O)CN1c2cccc3cccc(c23)S1(=O)=O	-40*	2	2	-2	-1	0
COCc1nc2ccccc2n1CCCOc1ccccc1	·	·	127*	·	·	·
C[C@@H]1CN([C@H](C)CO)C(=O)c2cc(NC(=O)Nc3cccc4ccccc34)ccc2O[C@H]1CN(C)C(=O)Nc1ccc2c(c1)OCO2	-1	·	14	0	0	0
O=c1[nH]c(=S)[nH]cc1Oc1ccc(Cl)cc1Cl	-25*	3	7	-1	·	0
N#C[C@@H]1[C@H](c2ccccc2-c2cccc(F)c2)[C@H](CO)N1C(=O)C1CCCC1	-5	-13	·	-7	1	·
COc1cc(/C=C(\CC(=O)O)c2nc3ccccc3s2)ccc1OCC(=O)Nc1ccccc1F	-25*	-5	-5	0	0	0
O=C1C(Cl)=C(NCCCN2CCOCC2)C(=O)N1CCc1ccccc1	·	0	-29	·	·	·
N#Cc1cccc(C#N)c1N1CCC(C#N)CC1	7	-17	·	24*	·	42
Cc1noc(C)c1S(=O)(=O)Nc1ccc2c(c1)C(=O)N([C@@H](C)CO)C[C@H](C)[C@H](CN(C)Cc1ccc3c(c1)OCO3)O2	-1	-3	76*	1	401*	1
CC(C)NC(=O)Nc1ccc2c(c1)CC(=O)N([C@@H](C)CO)C[C@@H](C)[C@@H](CN(C)C(=O)Nc1ccccc1)O2	3	·	21	0	0	0
Cc1nn(C)cc1NC(=O)C[C@@H]1CC[C@H]2[C@H](COc3ccc(NC(=O)C4CCC4)cc3C(=O)N2C)O1	-2	2	-8	·	1	·
COCCCN(C(=O)c1ccc2ccccc2n1)c1c(N)n(Cc2ccccc2)c(=O)[nH]c1=O	18	37*	5	1	·	0
O=C(CSc1nc2ccccc2[nH]1)Nc1ccc2c(c1)OCCO2	·	·	117*	·	·	·
Nc1ccccc1C(=O)NNc1c2ccccc2nc2ccccc12	-20*	7	·	1	0	0
Cc1ccnc(NC(=O)CCC(=O)N(CC(=O)NCC2CCCO2)Cc2ccc(F)cc2)c1 (configuration not stated)	·	·	91*	·	·	·
Cc1ccc(S(=O)(=O)Nc2ccc3c(c2)C(=O)N([C@H](C)CO)C[C@@H](C)[C@H](CN(C)Cc2ccc(-c4ccccc4)cc2)O3)cc1	0	·	40	18*	157*	0
CCOC(=O)c1nc(S(C)(=O)=O)ncc1N1CCOCC1	·	·	-12	·	·	·
CN(C)S(=O)(=O)c1cccc(NC(=O)c2n[nH]c(=O)c3ccccc23)c1	-26*	13	·	4	5	0
COc1ccc(OC)c(C(=O)COC(=O)CNC(=O)c2ccccc2)c1	5	-21	·	15*	·	0
COc1ccccc1C#Cc1ccc2c(c1)[C@H]1[C@H](CCN1C(=O)c1ccc(F)cc1)[C@@H](CO)N2	2	3	·	18*	0	·
CCOC(=O)OC[C@@H]1[C@@H]2NC(=O)N(C)[C@@]1(COCc1ccc(OC)cc1)Oc1ccccc12	·	·	·	0	·	0
COC(C(=O)NCc1ccc(C)cc1)c1ccccc1 (configuration not stated)	10	2	-1	1	1	43*
